{"data": "Measured values of several laboratories", "target": "Dual specificity protein kinase CLK4 (CLK4, Homo sapiens, UniProt Q9HAZ1)", "note": "Each line is one published result; the experiments were not run side by side."}
{"SMILES": "CCCOc1ccc([C@@H]2[C@@H](C(=O)O)[C@H](c3ccc4c(c3)OCO4)CN2CC(=O)Nc2c(CC)cccc2CC)cc1", "read-out": "cell-free assay", "method": "competition with immobilised ligand", "tested at": "1 µM", "endpoint": "remaining binding", "result": "89%"}
{"SMILES": "Oc1ccc(-c2nc(-c3ccncc3)c(-c3ccc(F)cc3)[nH]2)cc1", "read-out": "cell-free assay", "tested at": "0.5 µM", "endpoint": "remaining signal", "result": "106%"}
{"SMILES": "FC(F)(F)c1ccc2c(c1)nc(-c1cccnc1)n2C1CC1", "read-out": "cell-free assay", "method": "competition with immobilised ligand", "tested at": "1 µM", "endpoint": "remaining binding", "result": "100%"}
{"SMILES": "CNC(=O)c1cc(Oc2ccc(NC(=O)Nc3ccc(Cl)c(C(F)(F)F)c3)cc2)ccn1", "read-out": "cell-free assay", "tested at": "0.5 µM", "endpoint": "remaining signal", "result": "95.2%"}
{"SMILES": "COc1cc(-c2cc(-c3ccc(N4CCNCC4)cc3)cnc2C)cc(OC)c1OC", "read-out": "enzyme activity", "mode": "inhibitor", "tested at": "0.1 µM", "endpoint": "inhibition", "result": "1%"}
{"SMILES": "O=C(Nc1cnn(-c2csc(C(=O)NC3COC3)c2)c1)Nc1c(F)cccc1Cl", "read-out": "enzyme activity", "mode": "inhibitor", "tested at": "5 µM", "endpoint": "remaining activity", "result": "93.2%"}
{"SMILES": "CN(c1ccnc(CNc2nc(Nc3ccc4c(c3)CC(=O)N4)ncc2C(F)(F)F)n1)S(C)(=O)=O", "read-out": "binding", "method": "competition with immobilised ligand", "tested at": "1 µM", "endpoint": "remaining binding", "result": "1.4%"}
{"SMILES": "CCN(CC)CCNC(=O)c1c(C)[nH]c(/C=C2\\C(=O)Nc3ccc(F)cc32)c1C", "read-out": "cell-free assay", "tested at": "0.5 µM", "endpoint": "remaining signal", "result": "26.3%"}
{"SMILES": "CN(CCCC(F)(F)F)c1nccc(-c2cnn3ncccc23)n1", "read-out": "binding", "tested at": "1 µM", "endpoint": "remaining binding", "result": "25%"}
{"SMILES": "Cn1cncc1C1=CN(c2ncnc3[nH]cnc23)CCS1", "read-out": "enzyme activity", "mode": "inhibitor", "method": "radiometric", "tested at": "50 nM", "endpoint": "inhibition", "result": "27.1%"}
{"SMILES": "CCCCN(CCCC)C(=O)CN1C[C@@H](c2cc(OC)c3c(c2)OCO3)[C@H](C(=O)O)[C@H]1CC(C)(C)CCC", "read-out": "cell-free assay", "method": "competition with immobilised ligand", "tested at": "1 µM", "endpoint": "remaining binding", "result": "72.4%"}
{"SMILES": "Cn1cnc(Br)c1C1=CN(c2ncnc3[nH]cnc23)CCS1", "read-out": "enzyme activity", "mode": "inhibitor", "method": "radiometric", "tested at": "50 nM", "endpoint": "inhibition", "result": "24%"}
{"SMILES": "Cc1ccc(NC(=O)c2ccc(CN3CCN(C)CC3)cc2)cc1Nc1nc(-c2cccnc2)cs1", "read-out": "cell-free assay", "tested at": "0.5 µM", "endpoint": "remaining signal", "result": "93.3%"}
{"SMILES": "CC(C)(O)[C@H]1CC[C@H](Nc2ccc3ncc(-c4cccc(C(F)(F)F)c4)n3n2)CC1", "read-out": "enzyme activity", "mode": "inhibitor", "tested at": "1 µM", "endpoint": "remaining activity", "result": "21.3%"}
{"SMILES": "Cc1ccc(C(=O)Nc2ccc(CN3CCN(C)CC3)c(C(F)(F)F)c2)cc1C#Cc1cnc2cccnn12", "read-out": "enzyme activity", "mode": "inhibitor", "tested at": "23.5 nM", "endpoint": "remaining activity", "result": "54%"}
{"SMILES": "O=C(NC[C@@H]1[C@H]2CN(C(=O)OCc3cc(C(F)(F)F)cc(C(F)(F)F)c3)C[C@@H]12)c1ccc2[nH]nnc2c1", "read-out": "cell-free assay", "method": "competition with immobilised ligand", "tested at": "1 µM", "endpoint": "remaining binding", "result": "98%"}
{"SMILES": "Cc1cnc(NC2CCOCC2)nc1-n1cnc(C(=O)NC(CN)c2cc(F)cc(Cl)c2)c1 (stereo not drawn)", "read-out": "enzyme activity", "mode": "inhibitor", "method": "radiometric", "tested at": "1 µM", "endpoint": "remaining activity", "result": "63%"}
{"SMILES": "CC(C)(C)c1nc2c(s1)c1nc(N)ncc1c1ccc(NS(=O)(=O)c3c(F)cccc3F)c(F)c12", "read-out": "enzyme activity", "mode": "inhibitor", "method": "radiometric", "tested at": "1 µM", "endpoint": "remaining activity", "result": "81%"}
{"SMILES": "Cc1ccc(NC(=O)c2ccc(C)c(C(F)(F)F)c2)cc1C#Cc1nn(C2CCC(O)CC2)c2ncnc(N)c12 (stereo not drawn)", "read-out": "cell-free assay", "tested at": "10 µM", "endpoint": "remaining signal", "result": "58%"}
{"SMILES": "COc1cccc(CNC(=O)c2nc3scc(COCc4ccc(C(=O)O)cc4)c3c(=O)[nH]2)c1", "read-out": "cell-free assay", "method": "competition with immobilised ligand", "tested at": "1 µM", "endpoint": "remaining binding", "result": "94.4%"}
{"SMILES": "CS(=O)(=O)Nc1cccc(-c2csc(NC(=O)CSc3nc4nccnc4c(=O)n3CCc3ccccc3)n2)c1", "read-out": "enzyme activity", "mode": "inhibitor", "tested at": "10 µM", "endpoint": "inhibition", "result": "14%"}
